# Experimental data of several laboratories.
# Each line is one published result; the experiments were not run side by side.
# RPS6KA6: Ribosomal protein S6 kinase alpha-6 (RPS6KA6, Homo sapiens, UniProt Q9UK32)
# RPS6KA6 N-terminal kinase domain: Ribosomal protein S6 kinase alpha-6, N-terminal kinase domain (RPS6KA6, Homo sapiens, UniProt Q9UK32)
# RPS6KA6 C-terminal kinase domain: Ribosomal protein S6 kinase alpha-6, C-terminal kinase domain (RPS6KA6, Homo sapiens, UniProt Q9UK32)
SMILES,target,read-out,action,technique,tested at,endpoint,result
Cn1c2c(c3ccc(Cl)c(Cl)c31)C(C#N)C1(CCCCC1)NC2=O (racemic),RPS6KA6,thermal stability,,DSF,10 µM,ΔTm,0 °C
COc1ccc(COc2ccc(Cc3cnc(N)nc3N)cc2OC)cc1,RPS6KA6,cell-free assay,,,0.5 µM,remaining signal,101%
Cc1ccc(C(=O)NCc2ccsc2)cc1C#Cc1cn(C(C)C)c2ncnc(N)c12,RPS6KA6,enzyme activity,inhibitor,,1 µM,activity vs control,71%
COc1cc2ncnc(Nc3ccc(Oc4ccccc4)cc3C)c2cc1OC,RPS6KA6,enzyme activity,inhibitor,,1 µM,inhibition,7%
Cc1ccc(C(=O)Nc2ccc(CN3CCN(C)CC3)c(C(F)(F)F)c2)cc1C#Cc1cnc2cccnn12,RPS6KA6,enzyme activity,inhibitor,,23.5 nM,activity vs control,84%
O=C(O)[C@H]1[C@H](Cn2nnc3ccccc3c2=O)CC[C@@H]1C(=O)c1ccc(OCCC2CCOCC2)cc1,RPS6KA6 N-terminal kinase domain,cell-free assay,,competition with immobilised ligand,1 µM,remaining binding,86%
CCN1CCC2(CC1)NC(=O)c1c(c3ccc(Cl)c(Cl)c3n1C)C2C#N (racemic),RPS6KA6,thermal stability,,DSF,10 µM,ΔTm,0 °C
C[C@H](NC(=O)c1cnc2n1[C@](C)(Cc1ccc(C#N)cc1)C(=O)N2c1cc(Cl)c(F)c(Cl)c1)C(=O)NC1(c2ccccn2)CC1,RPS6KA6 N-terminal kinase domain,cell-free assay,,competition with immobilised ligand,1 µM,remaining binding,91%
Cc1ccc(Nc2nccc(N(C)c3ccc4c(C)n(C)nc4c3)n2)cc1S(N)(=O)=O,RPS6KA6,enzyme activity,inhibitor,,0.5 µM,remaining activity,96.8%
Cc1nccc(COC(=O)N2C[C@@H]3[C@@H](CNC(=O)c4ccc5[nH]nnc5c4)[C@@H]3C2)n1,RPS6KA6 N-terminal kinase domain,cell-free assay,,competition with immobilised ligand,1 µM,remaining binding,100%
C[C@@H]1CCN(c2nccc(-c3cnn4ncccc34)n2)C1,RPS6KA6 C-terminal kinase domain,binding,,competition with immobilised ligand,1 µM,remaining binding,66%
Oc1ccc(-c2nc(-c3ccncc3)c(-c3ccc(F)cc3)[nH]2)cc1,RPS6KA6,cell-free assay,,,0.5 µM,remaining signal,110%
Cc1ccc(NC(=O)c2ccc(C)c(C(F)(F)F)c2)cc1C#Cc1nn(C2CCC(O)CC2)c2ncnc(N)c12 (centres unmarked),RPS6KA6,cell-free assay,,,10 µM,remaining signal,44%
N#CCCc1ccc2c(c1)-c1[nH]c3ccc([N+](=O)[O-])cc3c1CC(=O)N2,RPS6KA6,cell-free assay,,,0.5 µM,remaining signal,13.4%
CC1(C)NC(=O)c2[nH]c3c(Cl)c(Cl)ccc3c2C1C#N (centres unmarked),RPS6KA6,thermal stability,,DSF,10 µM,ΔTm,2.2 °C
CO[C@@H](C)c1c(Nc2ccc([C@@H](N(C)C(=O)C3CCS(=O)(=O)CC3)C(F)(F)F)cc2)cnc2cc(Cl)nn12,RPS6KA6 C-terminal kinase domain,cell-free assay,,competition with immobilised ligand,1 µM,remaining binding,98%
Cc1sc(C(=O)NC2COC2)cc1-n1cc(NC(=O)Nc2c(F)cccc2Cl)cn1,RPS6KA6,enzyme activity,inhibitor,,10 µM,remaining activity,116%
F[C@@H]1CCN(c2nccc(-c3cnn4ncccc34)n2)C1,RPS6KA6 N-terminal kinase domain,binding,,competition with immobilised ligand,1 µM,remaining binding,82%
CNC(=O)c1cc(Oc2ccc(NC(=O)Nc3ccc(Cl)c(C(F)(F)F)c3)cc2)ccn1,RPS6KA6,enzyme activity,inhibitor,,0.3 µM,inhibition,-29%
Cn1c2c(c3ccc(Cl)c(Cl)c31)C(C#N)C1(CCOCC1)NC2=O (centres unmarked),RPS6KA6,thermal stability,,DSF,10 µM,ΔTm,0.1 °C
Nc1ncnc2occ(-c3ccc(NC(=O)Nc4cc(C(F)(F)F)ccc4F)cc3)c12,RPS6KA6 N-terminal kinase domain,cell-free assay,inhibitor,,20 µM,remaining signal,5.5%
c1cnn2ncc(-c3ccnc(N4CCC45COC5)n3)c2c1,RPS6KA6 N-terminal kinase domain,binding,,competition with immobilised ligand,1 µM,remaining binding,58%
O=C(N1CCS(=O)(=O)CC1)N1C[C@H](c2ccc(OC(F)(F)F)cc2)C[C@H](c2nc(C3CC3)no2)C1,RPS6KA6 C-terminal kinase domain,cell-free assay,,competition with immobilised ligand,1 µM,remaining binding,100%
CN1CC(Oc2cnc(C#N)cc2-c2ccn3nc(NC(=O)C4CC4)cc3c2)C1,RPS6KA6,enzyme activity,inhibitor,,1 µM,inhibition,-4%
N[C@H]1CCN(c2nccc(-c3cnn4ncccc34)n2)C1,RPS6KA6 N-terminal kinase domain,binding,,competition with immobilised ligand,1 µM,remaining binding,100%
Cn1c2c(Cl)c(Cl)ccc2c2cn[nH]c(=O)c21,RPS6KA6,thermal stability,,DSF,10 µM,ΔTm,2 °C
CN(CCCC(F)(F)F)c1nccc(-c2cnn3ncccc23)n1,RPS6KA6 N-terminal kinase domain,binding,,competition with immobilised ligand,1 µM,remaining binding,100%
CO[C@H]1CC[C@H](CNc2ccc(S(=O)(=O)NC(=O)c3ccc(N4CCN(CC5=C(c6ccc(Cl)cc6)CC(C)(C)CC5)CC4)cc3Oc3cnc4[nH]ccc4c3)cc2[N+](=O)[O-])CC1,RPS6KA6 C-terminal kinase domain,cell-free assay,,competition with immobilised ligand,1 µM,remaining binding,81%
O=C1Nc2ccc(Cl)cc2C1=Cc1cc(Cl)c(O)c(Cl)c1,RPS6KA6,cell-free assay,,,0.5 µM,remaining signal,78.5%
CN(C)c1ncnc(-c2ccc3nc(Nc4cc(CN5CCN(C(=O)CC(F)(F)F)CC5)ccn4)[nH]c3c2)c1Cl,RPS6KA6 C-terminal kinase domain,cell-free assay,,competition with immobilised ligand,1 µM,remaining binding,81%
Cc1cnc(NC2CCOCC2)nc1-n1cnc(C(=O)NC(CN)c2cc(F)cc(Cl)c2)c1 (centres unmarked),RPS6KA6,enzyme activity,inhibitor,radiometric,1 µM,remaining activity,17%
CC/C(=N\NC(=O)NCc1cccc(O)c1)c1ccc(O)c(C)c1O,RPS6KA6,enzyme activity,inhibitor,,0.1 µM,inhibition,66.4%
COc1ccc2c(c1)O[C@H](c1ccc(OC)c(OC)c1)C[C@@H]2NC(=O)C1(c2ccc3c(c2)OC(F)(F)O3)CC1,RPS6KA6 C-terminal kinase domain,cell-free assay,,competition with immobilised ligand,1 µM,remaining binding,91%
CCN(CC)CCNC(=O)c1c(C)[nH]c(/C=C2\C(=O)Nc3ccc(F)cc32)c1C,RPS6KA6,cell-free assay,,,0.5 µM,remaining signal,17.5%
CC(C)(C)c1nc2c(s1)c1nc(N)ncc1c1ccc(NS(=O)(=O)c3c(F)cccc3F)c(F)c12,RPS6KA6,enzyme activity,inhibitor,radiometric,1 µM,remaining activity,97%
